Data: ChEMBL document CHEMBL1141075, “4-Oxo-4,7-dihydrothieno[2,3-b]pyridines as non-nucleoside inhibitors of human cytomegalovirus and related herpesvirus polymerases” (J Med Chem, 2005)

Key:
[1] = biological target: T1, DNA polymerase alpha catalytic subunit (Homo sapiens, UniProt P09884); test: Inhibition of human alpha DNA polymerase (95 uL) activity in a solution containg […] HEPES (pH 7.5) upon incubation for 12 minutes at 26 degrees C with the compound dissolved in DMSO
T1 sequence (P09884 whole entry): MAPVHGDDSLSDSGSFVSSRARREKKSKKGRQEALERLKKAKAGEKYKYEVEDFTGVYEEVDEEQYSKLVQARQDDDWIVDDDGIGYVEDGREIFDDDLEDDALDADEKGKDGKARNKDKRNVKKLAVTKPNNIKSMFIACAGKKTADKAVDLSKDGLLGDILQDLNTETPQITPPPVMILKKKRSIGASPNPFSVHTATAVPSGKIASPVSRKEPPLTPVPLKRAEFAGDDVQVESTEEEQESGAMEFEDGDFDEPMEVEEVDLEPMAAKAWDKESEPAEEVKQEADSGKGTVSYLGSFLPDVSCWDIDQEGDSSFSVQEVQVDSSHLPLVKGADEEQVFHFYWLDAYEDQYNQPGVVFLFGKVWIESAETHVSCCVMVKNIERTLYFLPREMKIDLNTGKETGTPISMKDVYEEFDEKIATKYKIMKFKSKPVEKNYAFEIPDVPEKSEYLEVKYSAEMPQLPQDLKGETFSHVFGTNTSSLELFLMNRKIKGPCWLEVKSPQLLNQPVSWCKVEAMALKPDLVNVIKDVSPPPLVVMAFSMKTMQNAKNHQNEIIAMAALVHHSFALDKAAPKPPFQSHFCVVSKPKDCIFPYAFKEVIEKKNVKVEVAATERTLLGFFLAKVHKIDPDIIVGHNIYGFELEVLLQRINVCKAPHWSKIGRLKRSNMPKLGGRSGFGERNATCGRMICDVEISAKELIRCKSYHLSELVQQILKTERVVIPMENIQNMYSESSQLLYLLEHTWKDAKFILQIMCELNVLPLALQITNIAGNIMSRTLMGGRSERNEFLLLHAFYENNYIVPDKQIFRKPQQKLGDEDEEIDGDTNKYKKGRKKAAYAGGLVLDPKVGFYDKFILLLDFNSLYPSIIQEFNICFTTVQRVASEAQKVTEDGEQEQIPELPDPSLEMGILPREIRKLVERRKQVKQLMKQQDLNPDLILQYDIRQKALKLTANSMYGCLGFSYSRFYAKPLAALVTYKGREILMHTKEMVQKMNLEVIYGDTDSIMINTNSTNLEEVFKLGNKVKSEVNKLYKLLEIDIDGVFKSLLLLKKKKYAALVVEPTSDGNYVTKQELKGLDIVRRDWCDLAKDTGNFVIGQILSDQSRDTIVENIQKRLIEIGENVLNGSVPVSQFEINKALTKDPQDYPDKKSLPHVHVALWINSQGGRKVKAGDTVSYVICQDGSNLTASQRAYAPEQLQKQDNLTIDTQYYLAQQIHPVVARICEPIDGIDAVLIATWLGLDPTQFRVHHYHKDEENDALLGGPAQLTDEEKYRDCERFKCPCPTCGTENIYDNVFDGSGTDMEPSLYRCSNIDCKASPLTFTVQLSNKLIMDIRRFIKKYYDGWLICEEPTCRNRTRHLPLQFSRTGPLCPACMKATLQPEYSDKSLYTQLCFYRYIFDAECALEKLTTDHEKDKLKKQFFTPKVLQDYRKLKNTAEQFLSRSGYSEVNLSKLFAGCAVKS

HFF [2] = test: Antiviral activity against human cytomegalovirus (Davis strain) grown on human foreskin fibroblast cells determined by reduction in plaque formation upon incubation at 37 degrees C with the compound dissolved in DMSO; format: functional, cell-based
[3] = biological target: T2, DNA polymerase catalytic subunit (Herpes simplex virus (type 1 / strain 17), UniProt P04293); test: Inhibition of herpes simplex virus type 1 DNA polymerase (95 uL) activity in a solution containing […] HEPES (pH 7.5), incubation for 12 minutes at 26 degrees C; set-up: species or system Human alphaherpesvirus 1
T2 sequence (P04293 whole entry): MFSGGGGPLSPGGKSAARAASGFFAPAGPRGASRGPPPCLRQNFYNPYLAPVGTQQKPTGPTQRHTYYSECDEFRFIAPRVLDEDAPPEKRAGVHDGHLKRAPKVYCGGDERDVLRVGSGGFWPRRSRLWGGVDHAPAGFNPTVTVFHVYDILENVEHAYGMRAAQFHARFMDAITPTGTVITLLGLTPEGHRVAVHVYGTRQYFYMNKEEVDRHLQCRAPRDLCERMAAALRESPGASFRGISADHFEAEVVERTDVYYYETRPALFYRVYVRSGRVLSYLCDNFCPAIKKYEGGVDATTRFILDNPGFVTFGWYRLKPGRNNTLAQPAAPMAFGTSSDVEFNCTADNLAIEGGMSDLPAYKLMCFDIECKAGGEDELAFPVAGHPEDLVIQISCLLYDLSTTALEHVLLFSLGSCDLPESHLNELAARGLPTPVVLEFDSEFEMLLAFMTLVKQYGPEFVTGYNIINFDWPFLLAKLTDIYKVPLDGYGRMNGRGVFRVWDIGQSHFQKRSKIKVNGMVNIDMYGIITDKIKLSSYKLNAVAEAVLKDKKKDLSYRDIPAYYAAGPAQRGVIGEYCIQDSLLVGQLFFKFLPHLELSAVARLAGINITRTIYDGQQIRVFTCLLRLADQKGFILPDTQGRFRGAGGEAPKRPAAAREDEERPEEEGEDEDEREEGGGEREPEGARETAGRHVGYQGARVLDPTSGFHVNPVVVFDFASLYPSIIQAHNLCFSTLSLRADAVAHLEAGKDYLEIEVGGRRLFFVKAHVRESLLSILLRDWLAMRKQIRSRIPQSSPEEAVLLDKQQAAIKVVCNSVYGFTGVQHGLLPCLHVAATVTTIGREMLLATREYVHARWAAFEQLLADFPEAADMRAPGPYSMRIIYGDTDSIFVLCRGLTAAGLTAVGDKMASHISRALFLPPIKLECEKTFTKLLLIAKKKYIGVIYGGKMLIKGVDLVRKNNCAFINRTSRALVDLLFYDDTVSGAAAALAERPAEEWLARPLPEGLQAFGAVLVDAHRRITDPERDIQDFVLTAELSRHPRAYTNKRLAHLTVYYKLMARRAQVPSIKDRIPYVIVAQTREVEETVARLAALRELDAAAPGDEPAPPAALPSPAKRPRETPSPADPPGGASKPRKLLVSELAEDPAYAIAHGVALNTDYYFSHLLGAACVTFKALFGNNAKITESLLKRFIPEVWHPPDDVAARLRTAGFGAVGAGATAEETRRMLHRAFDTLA

Vero [4] = test: Antiviral activity against herpes simplex virus type 1 (KOS strain) grown on human foreskin fibroblast cells determined by vedduction in plaque formation upon incubation at 37 degrees C with the compound dissolved in DMSO until plaque were formed; format: functional, cell-based
Summary of the method: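 HSV-1 KOS, about 50 PFU per well, was adsorbed for 1 h at 37 °C. The inoculum was then replaced with drug dilutions from 200-fold DMSO stocks in DMEM containing 10% FBS and 0.8% carboxymethyl cellulose. Cultures were kept at 37 °C until plaques appeared. Plaques were counted microscopically or by crystal violet staining (0.1% in 20% ethanol). IC50 came from linear regression of % inhibition relative to the uninhibited control.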

[5] = Toxicity on uninfected human foreskin fibroblast cells determined in microscopic evaluation and quantitative neutral red dye uptake assay; format: cell-based; conditions: uninfected human foreskin fibroblast (HFF) cells
Summary of the method: (§1)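 Uninfected cells were seeded as subconfluent monolayers and exposed to compound for 3 days. Viability was judged both by microscopic inspection and by quantitative neutral red dye uptake, giving CC50.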

HFF [6] = test: Antiviral activity against Varicella-Zoster virus (Webster strain) grown on human foreskin fibroblast cells determined by vedduction in plaque formation upon incubation at 37 degrees C with the compound dissolved in DMSO until plaque were formed; format: functional, cell-based
Summary of the method: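 Monolayers of human foreskin fibroblasts were infected with about 50 PFU per well for 1 h at 37 °C. The inoculum was then replaced with DMEM containing 10% FBS, 0.8% carboxymethyl cellulose and diluted compound from 200-fold DMSO stocks. Plates were incubated at 37 °C until plaques formed. Plaques were counted microscopically or after 0.1% crystal violet staining. IC50 came from linear regression of % inhibition versus untreated controls.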

[7] = Toxicity on uninfected African green monkey kidney cells determined in microscopic evaluation and quantitative neutral red dye uptake assay; format: cell-based; conditions: chlorocebus sabaeus, uninfected African green monkey kidney (Vero) cells; summary of the method: as §1
Vero [8] = test: cells; conditions: Chlorocebus sabaeus, 1 h
Vero [9] = test: cells; conditions: Chlorocebus sabaeus, 1 h; remark: listed apart in the source
Vero [10] = test: cells; conditions: Chlorocebus sabaeus, 1 h; remark: listed apart in the source
Vero [11] = test: cells; conditions: Chlorocebus sabaeus, 1 h; remark: listed apart in the source
Vero [12] = test: cells; conditions: Chlorocebus sabaeus, 1 h; remark: listed apart in the source
Vero [13] = test: cells; conditions: Chlorocebus sabaeus, 1 h; remark: listed apart in the source
Vero [14] = test: cells; conditions: Chlorocebus sabaeus, 1 h; remark: listed apart in the source
Vero [15] = test: cells; conditions: Chlorocebus sabaeus, 1 h; remark: listed apart in the source
Vero [16] = test: cells; conditions: Chlorocebus sabaeus, 1 h; remark: listed apart in the source
HFF [17] = test: Antiviral activity against human cytomegalovirus Ad169 (V823A) plaque forming unit grown on Human foreskin fibroblast cells upon incubation for 1 hour at 37 degrees C with compound dissolved in DMSO; format: functional, cell-based
Summary of the method: (§2)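 Plaque reduction: about 50 PFU added per well of a 24-well dish of the appropriate cells, 1 h at 37 °C, then the inoculum was replaced by drug-containing DMEM with 10% FBS and 0.8% carboxymethyl cellulose. DMSO stocks were 200-fold. Plates were held at 37 °C until plaques formed. Plaques were counted microscopically or after crystal violet stain. Percent inhibition was taken against the uninhibited control, with IC50 by linear regression.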

HFF [18] = test: Antiviral activity against human cytomegalovirus Ad169 (WT) plaque forming unit grown on Human foreskin fibroblast cells upon incubation for 1 hour at 37 degrees C with compound dissolved in DMSO; format: functional, cell-based; summary of the method: as §2

| SMILES | IC50 [1] | IC50 (HFF [2]) | IC50 [3] | IC50 (Vero [4]) | CC50 [5] | IC50 (HFF [6]) | CC50 [7] | IC50 (Vero [8]) | IC50 (Vero [9]) | IC50 (Vero [10]) | IC50 (Vero [11]) | IC50 (Vero [12]) | IC50 (Vero [13]) | IC50 (Vero [14]) | IC50 (Vero [15]) | IC50 (Vero [16]) | IC50 (HFF [17]) | IC50 (HFF [18]) |
| --- | --- | --- | --- | --- | --- | --- | --- | --- | --- | --- | --- | --- | --- | --- | --- | --- | --- | --- |
| Cn1cc(C(=O)NCc2ccc(Cl)cc2)c(=O)c2cc(CCCO)sc21 | > 40 µM | 0.6 µM | 0.5 µM | 3 µM | > 100 µM | 0.09 µM | > 100 µM | – | – | – | – | – | – | – | – | – | – | – |
| Nc1nc2c(ncn2COCCO)c(=O)[nH]1 [ACYCLOVIR] | – | – | – | – | > 100 µM | – | > 100 µM | > 10 µM | 2.4 µM | 3.5 µM | 4.4 µM | > 10 µM | 2.8 µM | > 10 µM | 5.4 µM | > 10 µM | – | – |
| Nc1nc2c(ncn2COC(CO)CO)c(=O)[nH]1 [GANCICLOVIR] | – | – | – | – | > 100 µM | – | > 100 µM | – | – | – | – | – | – | – | – | – | 0.8 µM | 0.8 µM |
